High-throughput results as filed in PubChem.
Compounds with a hit are over-represented: about 2.7% of the library has one in this group of screens.
PP1 counter: counter-screen for PP5 inhibitors: inhibitors of human PP1-alpha; purified PP1alpha, OMFP fluorescence; inhibition, % at 6.7 µM; hit rate 0.9% among 320,000;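 active = inhibition above the mean inhibition of all tested compounds plus 3 SD, computed separately for each screening campaign, cut at about 15% in these data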
Target sequence (P62136 whole entry, looked up): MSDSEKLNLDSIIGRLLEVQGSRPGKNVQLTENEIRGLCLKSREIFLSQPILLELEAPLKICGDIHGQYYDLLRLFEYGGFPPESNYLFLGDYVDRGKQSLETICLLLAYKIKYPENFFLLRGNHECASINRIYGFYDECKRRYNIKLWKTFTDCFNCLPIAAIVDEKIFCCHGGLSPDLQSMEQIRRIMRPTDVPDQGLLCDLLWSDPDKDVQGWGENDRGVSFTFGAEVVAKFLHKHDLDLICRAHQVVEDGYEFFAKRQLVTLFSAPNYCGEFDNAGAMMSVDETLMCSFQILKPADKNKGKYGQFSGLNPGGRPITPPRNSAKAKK
CSN deneddyl inh: CSN deneddylation inhibition | hit rate 0.38% among 360,000 | AID 651999 | Purified CSN, SCF-Nedd8-OG deneddylation, fluorescence polarization | inhibition, % at 12.5 µM | Q92905;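 active = pattern-corrected inhibition above about 35%, with an unprinted fluorescence ratio check between 0.5 and 1.5, limit read from the data, passing the limit was not always enough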
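Assay system: HEK293T-derived human Csn5 enzyme; quantity: 0.24 nM enzyme; medium: Tris/NaCl/DTT buffer, pH 7.5; also added: substrate SCFSkp2-Nedd8OG, 10 nM; doses: 12.5 µM compound; schedule: 90 min reaction at room temperature; signal: FP; read-out: % inhibition of substrate cleavage by Csn5; benchmarks: substrate-only high control, full reaction low control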
Rpn11 inh: Rpn11 (human) deubiquitinase inhibition | O00487 | human 26S proteasome, Ub4-pepOG fluorescence polarization; 20S core pre-blocked with epoxomicin | inhibition, % at 20 µM | hit rate 0.59% among 360,000 | AID 588493;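 active = inhibition at 20 µM, scaled to each plate's controls, above about 33%, limit read from the data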
Target sequence (O00487 whole entry, looked up): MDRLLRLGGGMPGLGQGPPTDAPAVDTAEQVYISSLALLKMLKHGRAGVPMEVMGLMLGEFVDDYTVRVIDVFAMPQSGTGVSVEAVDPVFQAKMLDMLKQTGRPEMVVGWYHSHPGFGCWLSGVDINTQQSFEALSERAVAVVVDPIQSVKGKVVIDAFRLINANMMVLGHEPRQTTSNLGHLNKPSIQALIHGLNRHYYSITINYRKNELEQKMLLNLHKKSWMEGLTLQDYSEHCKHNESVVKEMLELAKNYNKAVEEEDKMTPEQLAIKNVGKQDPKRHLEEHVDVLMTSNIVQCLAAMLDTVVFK
TPT1 inh: inhibitors of Candida albicans tRNA 2'-phosphotransferase TPT1. recombinant caTPT1, FP RNA substrate dephosphorylation. hit rate 0.81% among 300,000. AID 1962. inhibition, % at 5 µM;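 active = inhibition above the mean of all tested compounds plus 3 SD, set per screening campaign, cut at about 24% in these data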
NadD block: blocks S. aureus nicotinate mononucleotide adenylyltransferase. hit rate 0.78% among 360,000. inhibition, % at 20 µM. purified NadD enzyme, colorimetric absorbance read-out; in the data active = inhibition above about 26%
HNF4A DNA FP: change in binding of human HNF4 alpha to DNA | activity change, % at 10 µM | HNF4a-FITC DNA binding, fluorescence polarization, 1 h | hit rate 0.3% among 360,000 | AID 1224865 | P41235; in the data active = activity change above about 30%, passing the limit was not always enough
TPT1 inh confirm: confirmation of Candida albicans TPT1 inhibitors. shares compounds with TPT1 inh. recombinant caTPT1, fluorescence polarization, RNase T1 coupled. inhibition, % at 5 µM. hit rate 74% among 2,400;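 active = inhibition above the primary screen limit, the mean inhibition of all tested compounds plus 3 SD, cut at about 25% in these data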
RNase T1 counter: RNase T1 inhibition in TPT1 counter-screen. shares compounds with TPT1 inh. RNase T1 cleavage, fluorescence polarization, 1536-well. inhibition, % at 5 µM. hit rate 83% among 2,400. AID 2153;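 active = inhibition above the solvent-only control well mean plus 3 SD, limit set per screening run, cut at about 23% in these data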;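 note: inhibitors block cleavage so intact labeled substrate keeps polarization high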
A number is an active result; . = inactive; / = not tested or not shown.

SMILES	PP1 counter	CSN deneddyl inh	Rpn11 inh	TPT1 inh	NadD block	HNF4A DNA FP	TPT1 inh confirm	RNase T1 counter
N#Cc1ccccc1OCC(=O)Nc1cc(S(=O)(=O)N2CCCCC2)ccc1N1CCOCC1	/	.	.	/	.	.	/	/
c1ccc(CNc2nc(-c3ccccc3)nc3ccccc23)cc1	.	.	.	.	.	.	/	/
CC[n+]1c(/C=C/N(C)c2ccccc2)oc2ccccc21	.	.	/	36.2	.	.	48.9	60.9
Cc1cc(OCC(=O)NNC(=O)c2cccs2)ccc1Br	.	.	.	.	.	.	/	/
COc1c2ccoc2nc2c(OC)c(OC[C@@H](O)C(C)(C)O)ccc12	.	.	.	.	.	.	/	/
Cc1ccccc1NC(=O)Cc1nc(COC(=O)c2ncc(Cl)c(Cl)c2Cl)cs1	/	.	.	/	.	.	/	/
Cn1c(/C(C#N)=C/c2ccc(-c3ccc(S(N)(=O)=O)cc3)o2)nc2ccccc21	.	.	.	118.5	.	.	120.2	120.9
O=C(O)CN1C(=O)/C(=C\c2cn(CC(=O)N3CCOCC3)c3ccccc23)SC1=S	.	.	/	181	.	.	150	144
COc1ccc(CNC(=O)c2cc(S(=O)(=O)N3CCCCC3)ccc2Cl)cc1OC	/	.	.	/	.	.	/	/
O=C(/C=C/c1cn(CC(O)CN2CCOCC2)c2ccccc12)c1cccs1 (centres undefined)	.	/	/	62.9	/	/	81.8	88.0
COc1ccc(CCn2c(=N)c(S(=O)(=O)c3ccccc3)cc3c(=O)n4ccccc4nc32)cc1	.	.	.	.	.	.	/	/
CCC/C(C#CCCN1C(=O)c2ccccc2C1=O)=C1/c2ccccc2C(=O)N1c1ccccc1	/	.	.	/	.	.	/	/
O=C1/C(=C\c2c(NCCOCCO)nc3ccccn3c2=O)SC(=S)N1Cc1ccco1	.	.	/	86.3	.	.	85.6	86.6
O=C(Nc1cccc2ccccc12)NC1CCCCC1O (centres undefined)	.	.	.	.	.	.	/	/
CC(C)(C)OC(=O)N/N=C/c1ccc(N2CCOCC2)s1	.	.	/	26	.	42	93	105
Cc1cc(OCCN2CCN(S(=O)(=O)c3ccccc3F)CC2)ccc1C(C)C	.	.	.	/	.	.	/	/
C=Cc1ccc(Cn2c(C)c(C(=O)NCc3cccc(C)c3)sc2=O)cc1	/	.	.	/	.	.	/	/
CC(=O)c1cc(NC(=O)c2cccc(C(F)(F)F)c2)c(=O)oc1/C=C/N(C)C	.	.	/	117.0	.	.	121.6	127.8
CC(OC(=O)c1cccs1)C(=O)NCc1cccs1 (centres undefined)	.	.	.	.	.	.	/	/
CCCCCCNCC(=O)N1CCC(Cc2ccccc2)CC1	.	.	.	.	.	.	/	/
Cn1cccc1/C=C1\CCC/C(=C\c2cccn2C)C1=O	.	.	/	192	.	.	194	171
CCn1c(SCC(=O)NCc2ccco2)nc2ccccc2c1=O	.	.	.	.	.	.	/	/
O=C(O)c1ccc(NC(=O)c2cn(-c3ccccc3)nc2-c2cccc(Cl)c2)cc1	.	.	.	.	.	.	/	/
N=c1oc2cc(O)ccc2cc1C(=O)Nc1ccc(Cl)cc1	.	.	.	49.7	.	.	70.5	79.6
COC(=O)c1sc2cc([N+](=O)[O-])cc(SCC(C)C)c2c1N	.	.	/	43	.	.	29	41
SMILES	PP1 counter	CSN deneddyl inh	Rpn11 inh	TPT1 inh	NadD block	HNF4A DNA FP	TPT1 inh confirm	RNase T1 counter
CCN(CC)CC(=O)Nc1nc(-c2ccc(Cl)cc2)cs1	.	.	.	41	.	.	.	.
COc1ccccc1-c1sc2ccccc2c1-c1cnc(N2CCOCC2)nc1	/	.	/	/	.	.	/	/
O=S(=O)(NCCCCNS(=O)(=O)c1c(F)cccc1F)c1ccc2c(c1)OCCO2	.	.	.	/	.	.	/	/
Cc1cc(SCC(=O)c2cc3ccccc3o2)nc2ccccc12	.	.	/	66.5	.	.	.	.
Cc1cccc(N2CC(C(=O)Nc3cccc(S(=O)(=O)N4CCCCC4)c3)CC2=O)c1C (centres undefined)	.	.	.	/	.	.	/	/
CCOC(=O)/C(C#N)=C(C)/C=C1\Sc2ccccc2N1CC	.	.	/	48.8	.	.	39.1	50.2
CC[n+]1c(/C=C/Nc2ccccc2)oc2ccccc21	.	.	.	38.4	.	.	52.5	64.2
N#C/C(=C\c1cccn1S(=O)(=O)c1cccc(C#N)c1)S(=O)(=O)c1ccc(F)cc1	/	.	.	/	.	.	/	/
CCCn1c(NC(=O)CCS(=O)(=O)c2ccc(C)cc2)nc2ccccc21	.	.	.	46.3	.	.	58.5	67.7
COc1ccc(C(=O)c2sc3nc(-c4ccccc4)ccc3c2N)cc1	.	.	64.4	82.2	.	.	85.3	91.8
CN(C)c1ccc(/C=C/c2nc3ccccc3c(=O)n2-c2ccc(C(=O)O)cc2)cc1	.	.	/	143.8	.	.	159.0	143.4
Cc1c(Cc2ccccc2)sc(/N=C/c2ccc3ccccc3c2)c1C(N)=O	.	.	.	56	.	.	.	.
CCOCCCn1c(SCC(=O)NCc2ccco2)nc2c(sc3ccccc32)c1=O	.	.	.	.	.	.	/	/
Oc1ccc2ccccc2c1-c1sc(Nc2ccccc2)n[n+]1-c1ccc(F)cc1	.	.	.	29	.	.	.	.
CC(=O)NC1=NC(=O)/C(=C/c2cc(C)n(-c3ccc(NC(C)=O)cc3)c2C)S1	.	.	/	67.5	.	81.9	101.5	109.0
COc1ccc([C@H]2C[C@@H](O)[C@H](n3cc(C4CC4)nn3)CN2Cc2cccs2)cc1	/	.	.	/	.	.	/	/
Cc1[nH]c2ccccc2c1/C=C/C(=O)c1ccccc1	.	.	/	31.9	.	.	62.6	75.3
O=S(=O)(Nc1nc2ccccc2nc1Nc1ccc2c(c1)OCCO2)c1cccs1	.	50.8	/	78.4	.	47.8	89.6	96.4
CCOc1ccc(CN(C)CC(=O)Nc2ccccc2C(=O)NC2CC2)cc1	/	.	.	/	.	.	/	/
Cc1ccccc1-n1c(O)c(/C=C/C=Nc2ccccc2)c(=O)[nH]c1=O	.	.	/	154	.	.	168	157
COc1ccc(-n2c(C)cc(/C=C3/SC(=S)N(C)C3=O)c2C)cc1	.	.	/	28	.	52	63	75
COc1ccc(C=C(C#N)c2ccc(OC)cc2)cc1	/	.	.	/	.	.	/	/
N#CC(C#N)=C/C=C(\Nc1ccc(Cl)cc1)c1ccc(Cl)cc1	.	.	.	70.1	.	.	.	.
COc1ccc(/C=N/Nc2ccc([N+](=O)[O-])cc2S(=O)(=O)N2CCN(C)CC2)cc1	.	.	/	71.0	.	.	104.9	118.3
CCn1c(/C=C/c2c(C)[nH]c3ccccc23)nc2ccccc2c1=O	.	.	/	37.7	.	.	59.4	70.8
